Experimental data from ChEMBL document CHEMBL4842372, “Discovery of ARD-2585 as an Exceptionally Potent and Orally Active PROTAC Degrader of Androgen Receptor for the Treatment of Advanced Prostate Cancer” (J Med Chem, 2021).
Active and inactive are the calls of the source. No cut-off for these calls is given here.

What was measured:
[1] = molecular target: T1, Protein cereblon/Androgen receptor (Homo sapiens, UniProt P10275+Q96SW2); experiment: Protac activity at CRBN/AR in human 22Rv1 cells assessed as reduction in AR protein level at 30 nM after 24 hrs by Western blot analysis relative to control; assay type: cell-based
Procedure, shortened: (§1)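 Western blot of AR after 24 h exposure to a concentration series in ATCC-derived cells, all with 10% FBS at 37 °C and 5% CO2: LNCaP and 22Rv1 in RPMI1640, VCaP in DMEM with Glutamax, MDA-PCa-2b in F-12K. Lysis in RIPA with protease and phosphatase inhibitors, then 4–12% SDS-PAGE and PVDF transfer. Band minus background is normalised to GAPDH.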

[2] = Drug distribution in heart of CB17:SCID mouse xenografted with human VCaP cells at 20 mg/kg, po measured at 6 hrs by LCMS analysis; assay type: ADME, organism-based; settings: read-out: Drug uptake
Procedure, shortened: (§2)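 Tumor-bearing male CB17 SCID mice (VCaP xenografts) given one 20 mg/kg oral dose in 100% PEG200, three mice per time point; plasma, tumor, liver, kidney, prostate and heart taken at 1, 6 and 24 h; tissues homogenised in water/acetonitrile, protein precipitated with cold acetonitrile, drug quantified by LC–MS/MS; ratios are tissue over plasma level.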

[3] = Drug distribution in CB17:SCID mouse xenografted with human VCaP cells assessed as heart to plasma ratio at 20 mg/kg, po measured at 1 hrs by LCMS analysis; assay type: ADME, organism-based; procedure, shortened: as §2
[4] = Drug distribution in CB17:SCID mouse xenografted with human VCaP cells assessed as heart to plasma ratio at 20 mg/kg, po measured at 6 hrs by LCMS analysis; assay type: ADME, organism-based; procedure, shortened: as §2
VCaP [5] = experiment: Potency index, ratio of ARV-110 IC50 to compound IC50 for reduction in AR degradation human VCaP cells after 24 hrs by Western blot analysis; assay type: functional
[6] = test system: Protein cereblon/Androgen receptor (Homo sapiens), P10275+Q96SW2 [T878A]; experiment: Protac activity at CRBN/AR T878A mutant in human LNCaP cells assessed as reduction in AR protein level at 100 nM after 3 hrs in presence of N-((1r,4r)-4-((3-chloro-4-cyanophenyl)(methyl)amino)cyclohexyl)-4-(4-methylpiperazin-1-yl)benzamide by Western blot analysis
[7] = molecular target: Voltage-gated inwardly rectifying potassium channel KCNH2 (Homo sapiens, UniProt Q12809); experiment: Inhibition of human ERG up to 30 uM
Procedure, shortened: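 hERG potassium channel stably expressed in HEK 293 cells; current recorded by manual patch clamp at 0.3, 1, 3, 10 and 30 μM, in duplicate, for concentration–response.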

[8] = Drug distribution in CB17:SCID mouse xenografted with human VCaP cells assessed as liver to plasma ratio at 20 mg/kg, po measured at 24 hrs by LCMS analysis; assay type: ADME, organism-based; procedure, shortened: as §2
[9] = molecular target: T1, Protein cereblon/Androgen receptor; experiment: Protac activity at CRBN/AR in human VCaP cells assessed as reduction in AR protein level at 3 nM after 24 hrs by Western blot analysis relative to control; assay type: cell-based; procedure, shortened: as §1
[10] = Drug distribution in kidney of CB17:SCID mouse xenografted with human VCaP cells at 20 mg/kg, po measured at 6 hrs by LCMS analysis; assay type: ADME, organism-based; settings: read-out: Drug uptake; procedure, shortened: as §2
[11] = test system: Protein cereblon/Androgen receptor (Homo sapiens), P10275+Q96SW2 [T878A]; experiment: Protac activity at CRBN/AR T878A mutant in human LNCaP cells assessed as reduction in AR protein level at 100 nM after 3 hrs in presence of thalidomide by Western blot analysis
[12] = Drug distribution in prostate gland of CB17:SCID mouse xenografted with human VCaP cells at 20 mg/kg, po measured at 24 hrs by LCMS analysis; assay type: ADME, organism-based; settings: read-out: Drug uptake; procedure, shortened: as §2
[13] = Drug distribution in prostate gland of CB17:SCID mouse xenografted with human VCaP cells at 20 mg/kg, po measured at 6 hrs by LCMS analysis; assay type: ADME, organism-based; settings: read-out: Drug uptake; procedure, shortened: as §2
[14] = molecular target: T1, Protein cereblon/Androgen receptor; experiment: Protac activity at CRBN/AR in human MDA-PCa-2b cells assessed as maximal AR degradation at 1 nM after 24 hrs by Western blot analysis relative to control; assay type: cell-based; procedure, shortened: as §1
VCaP [15] = experiment: Antitumor activity against human VCaP cells xenografted in CB17:SCID mouse assessed as reduction in AR protein level in tumor at 10 mg/kg, po for 3 days measured at 6 hrs by Western blot analysis; assay type: functional; settings: 72 h, time 3 day
Procedure, shortened: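 Male CB17 SCID mice bearing subcutaneous VCaP tumors (5 × 10^6 cells in Matrigel); dosed by oral gavage in 100% PEG200 at 10 mg/kg daily for 3 days; tumors harvested 3, 6 and 24 h post-dose, lysed in RIPA, Western blot for AR with GAPDH loading control, bands quantified by densitometry relative to loading control.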

[16] = molecular target: T1, Protein cereblon/Androgen receptor; experiment: Protac activity at CRBN/AR in human VCaP cells assessed as reduction in AR protein level at 100 nM after 3 hrs in presence of thalidomide by Western blot analysis
[17] = Drug distribution in tumor of CB17:SCID mouse xenografted with human VCaP cells at 20 mg/kg, po measured at 6 hrs by LCMS analysis; assay type: ADME, organism-based, Neoplasm; settings: read-out: Drug uptake; procedure, shortened: as §2
[18] = Drug distribution in plasma of CB17:SCID mouse xenografted with human VCaP cells at 20 mg/kg, po measured at 24 hrs by LCMS analysis; assay type: ADME, organism-based; procedure, shortened: as §2
[19] = Drug distribution in CB17:SCID mouse xenografted with human VCaP cells assessed as tumor to plasma ratio at 20 mg/kg, po measured at 1 hrs by LCMS analysis; assay type: ADME, organism-based; procedure, shortened: as §2
[20] = test system: Protein cereblon/Androgen receptor (Homo sapiens), P10275+Q96SW2 [T878A]; experiment: Protac activity at CRBN/AR T878A mutant in human LNCaP cells assessed as reduction in AR protein level at 3 nM after 24 hrs by Western blot analysis relative to control; assay type: cell-based; procedure, shortened: as §1
[21] = molecular target: T1, Protein cereblon/Androgen receptor; experiment: Protac activity at CRBN/AR in human 22Rv1 cells assessed as maximal AR degradation at 0.1 nM after 24 hrs by Western blot analysis relative to control; assay type: cell-based; procedure, shortened: as §1
[22] = Drug distribution in heart of CB17:SCID mouse xenografted with human VCaP cells at 20 mg/kg, po measured at 1 hrs by LCMS analysis; assay type: ADME, organism-based; settings: read-out: Drug uptake; procedure, shortened: as §2
[23] = Drug distribution in plasma of CB17:SCID mouse xenografted with human VCaP cells at 20 mg/kg, po measured at 6 hrs by LCMS analysis; assay type: ADME, organism-based; procedure, shortened: as §2
VCaP [24] = experiment: Growth inhibition of human VCaP cells assessed as cell viability by WST-8 assay; assay type: functional, cell-based
VCaP [25] = experiment: Antitumor activity against human VCaP cells xenografted in CB17:SCID mouse assessed as tumor growth inhibition at 20 mg/kg, po treated for 37 days relative to control; assay type: functional; settings: 888 h, time 37 day, read-out: TGI
[26] = Drug distribution in CB17:SCID mouse xenografted with human VCaP cells assessed as kidney to plasma ratio at 20 mg/kg, po measured at 6 hrs by LCMS analysis; assay type: ADME, organism-based; procedure, shortened: as §2

T1 sequence (P10275 whole entry, looked up): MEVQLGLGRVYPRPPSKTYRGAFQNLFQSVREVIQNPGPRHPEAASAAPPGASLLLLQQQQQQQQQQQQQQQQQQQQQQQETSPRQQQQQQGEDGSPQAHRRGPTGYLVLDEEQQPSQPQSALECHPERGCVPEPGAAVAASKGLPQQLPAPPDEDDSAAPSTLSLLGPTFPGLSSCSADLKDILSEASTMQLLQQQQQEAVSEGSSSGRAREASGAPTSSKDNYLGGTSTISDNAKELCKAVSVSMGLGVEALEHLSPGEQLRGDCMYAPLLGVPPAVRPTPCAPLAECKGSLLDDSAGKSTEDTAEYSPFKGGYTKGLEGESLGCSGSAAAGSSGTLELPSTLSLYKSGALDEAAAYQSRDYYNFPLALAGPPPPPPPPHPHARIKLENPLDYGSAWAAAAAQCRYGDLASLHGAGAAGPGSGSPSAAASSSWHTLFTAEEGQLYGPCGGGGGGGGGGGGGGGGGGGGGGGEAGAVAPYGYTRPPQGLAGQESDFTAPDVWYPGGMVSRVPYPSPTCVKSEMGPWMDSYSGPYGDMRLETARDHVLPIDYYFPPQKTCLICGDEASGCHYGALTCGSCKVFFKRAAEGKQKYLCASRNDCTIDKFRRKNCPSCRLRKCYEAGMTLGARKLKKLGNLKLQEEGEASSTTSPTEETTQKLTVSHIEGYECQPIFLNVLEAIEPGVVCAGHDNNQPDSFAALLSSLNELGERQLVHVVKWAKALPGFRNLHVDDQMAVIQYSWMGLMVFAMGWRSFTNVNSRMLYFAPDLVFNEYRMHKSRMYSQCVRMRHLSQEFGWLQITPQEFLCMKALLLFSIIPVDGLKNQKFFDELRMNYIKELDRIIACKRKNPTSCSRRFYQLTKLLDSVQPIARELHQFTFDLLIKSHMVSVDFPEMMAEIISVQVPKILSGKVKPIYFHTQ
T1 sequence (Q96SW2 whole entry, looked up): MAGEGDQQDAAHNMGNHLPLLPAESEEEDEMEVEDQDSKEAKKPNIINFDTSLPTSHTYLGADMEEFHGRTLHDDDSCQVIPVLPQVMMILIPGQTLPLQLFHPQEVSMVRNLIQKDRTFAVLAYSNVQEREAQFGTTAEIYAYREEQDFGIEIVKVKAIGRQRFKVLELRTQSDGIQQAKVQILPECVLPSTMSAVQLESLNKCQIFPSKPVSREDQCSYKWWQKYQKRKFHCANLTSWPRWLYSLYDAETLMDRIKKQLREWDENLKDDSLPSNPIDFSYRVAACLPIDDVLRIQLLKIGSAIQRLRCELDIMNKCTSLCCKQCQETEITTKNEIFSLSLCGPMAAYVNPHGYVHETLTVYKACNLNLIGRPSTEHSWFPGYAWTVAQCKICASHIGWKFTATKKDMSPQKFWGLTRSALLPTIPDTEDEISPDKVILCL
Sequence of Voltage-gated inwardly rectifying potassium channel KCNH2 (Q12809 whole entry): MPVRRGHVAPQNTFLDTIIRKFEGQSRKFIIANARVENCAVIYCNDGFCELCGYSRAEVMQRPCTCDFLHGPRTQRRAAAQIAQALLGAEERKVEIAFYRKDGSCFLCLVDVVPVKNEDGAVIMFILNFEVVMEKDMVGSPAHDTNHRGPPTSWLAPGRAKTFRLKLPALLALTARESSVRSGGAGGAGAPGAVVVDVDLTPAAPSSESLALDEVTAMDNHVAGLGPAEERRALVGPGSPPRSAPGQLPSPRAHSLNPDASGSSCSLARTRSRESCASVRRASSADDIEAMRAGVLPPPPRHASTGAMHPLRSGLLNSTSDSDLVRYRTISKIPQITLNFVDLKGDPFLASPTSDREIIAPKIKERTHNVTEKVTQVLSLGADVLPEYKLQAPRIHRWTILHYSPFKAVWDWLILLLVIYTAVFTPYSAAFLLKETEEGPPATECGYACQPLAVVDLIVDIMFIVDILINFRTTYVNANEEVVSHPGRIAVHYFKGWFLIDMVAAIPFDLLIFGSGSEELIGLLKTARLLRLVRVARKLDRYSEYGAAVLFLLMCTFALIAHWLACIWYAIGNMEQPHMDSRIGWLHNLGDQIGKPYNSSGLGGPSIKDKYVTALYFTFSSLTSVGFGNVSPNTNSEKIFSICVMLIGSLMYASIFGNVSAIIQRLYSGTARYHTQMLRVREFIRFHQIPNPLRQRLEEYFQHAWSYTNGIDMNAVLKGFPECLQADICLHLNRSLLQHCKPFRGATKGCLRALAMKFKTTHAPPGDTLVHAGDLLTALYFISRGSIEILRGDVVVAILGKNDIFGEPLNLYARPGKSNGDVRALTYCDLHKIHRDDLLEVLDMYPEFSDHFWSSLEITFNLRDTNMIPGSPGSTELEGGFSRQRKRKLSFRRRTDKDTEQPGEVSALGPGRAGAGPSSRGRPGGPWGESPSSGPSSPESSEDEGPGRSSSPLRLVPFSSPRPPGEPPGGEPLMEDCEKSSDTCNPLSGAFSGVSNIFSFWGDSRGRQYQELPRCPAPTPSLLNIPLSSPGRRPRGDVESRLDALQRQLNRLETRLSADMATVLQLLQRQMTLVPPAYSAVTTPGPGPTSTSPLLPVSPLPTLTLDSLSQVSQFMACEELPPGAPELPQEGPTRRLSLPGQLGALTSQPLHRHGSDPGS

Question: With `CN(c1ccc(C#N)c(Cl)c1)[C@H]1CC[C@H](NC(=O)c2ccc(N3CCN(C4CN(c5ccc6c(c5)C(=O)N(C5CCC(=O)NC5=O)C6=O)C4)CC3)cc2)CC1` (stereo partly specified) as the compound, how does the inhibition [1] read?
Answer: 80%

Question: What about the concentration at 6 h [2] of the same compound?
Answer: 339 ng/g

Question: What about the Kp at 1 h [3] of the same compound?
Answer: 3

Question: And the Kp at 6 h [4]?
Answer: 2.5

Question: What about the Ratio (VCaP [5]) of the same compound?
Answer: 30

Question: And the Activity [6]?
Answer: inactive

Question: And the “inhibition (INH)” value [7]?
Answer: Not Active

Question: What about the Kp at 24 h [8] of the same compound?
Answer: 32.1

Question: What about the inhibition [9] of the same compound?
Answer: 80%

Question: What about the concentration at 6 h [10] of the same compound?
Answer: 661 ng/g

Question: And the Activity [11]?
Answer: inactive

Question: What about the concentration at 24 h [12] of the same compound?
Answer: 107 ng/g

Question: And the concentration at 6 h [13]?
Answer: 76 ng/g

Question: What about the Emax [14] of the same compound?
Answer: > 95%

Question: And the inhibition in vivo at 10 mg/kg (VCaP [15])?
Answer: 60%

Question: What about the Activity [16] of the same compound?
Answer: inactive

Question: And the concentration at 6 h [17]?
Answer: 201 ng/g

Question: And the concentration at 24 h [18]?
Answer: 102 ng/mL

Question: And the Kp at 1 h [19]?
Answer: 0.7

Question: And the inhibition [20]?
Answer: 80%

Question: And the Emax [21]?
Answer: > 95%

Question: And the concentration at 1 h [22]?
Answer: 210 ng/g

Question: What about the concentration at 6 h [23] of the same compound?
Answer: 87 ng/mL

Question: And the IC50 (VCaP [24])?
Answer: 1.5 nM

Question: What about the inhibition in vivo at 20 mg/kg (VCaP [25]) of the same compound?
Answer: 74.3%

Question: What about the Kp at 6 h [26] of the same compound?
Answer: 4.9
